Data as given in ChEMBL document CHEMBL4251624, “Synthesis of podophyllotoxin linked β-carboline congeners as potential anticancer agents and DNA topoisomerase II inhibitors” (Eur J Med Chem, 2018).
Calls of active or inactive are those of the source. No cut-off for these calls is given here.

How the values were obtained:
[1] = tested on: A549; experiment: Cytotoxicity against human A549 cells after 48 hrs by MTT assay; format: functional, cell-based; details: A549, 48 h
In short: (§1)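 MTT assay. Cells seeded at 1×10^4 per well in DMEM or MEM with 10% FBS and grown 24 h at 37 °C under CO2. Compounds added for 48 h, then MTT (5 mg/mL stock) for 4 h. Formazan dissolved in DMSO and read at 570 nm. IC50 is the average of three independent experiments.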

[2] = tested on: MDA-MB-231; experiment: Cytotoxicity against human MDA-MB-231 cells after 48 hrs by MTT assay; format: functional, cell-based; details: MDA-MB-231, 48 h; in short: as §1
[3] = tested on: HT-29; experiment: Cytotoxicity against human HT-29 cells after 48 hrs by MTT assay; format: functional, cell-based; details: HT-29, 48 h; in short: as §1
[4] = tested on: HeLa; experiment: Cytotoxicity against human HeLa cells after 48 hrs by MTT assay; format: functional, cell-based; in short: as §1
[5] = tested on: DU-145; experiment: Induction of DNA damage in human DU145 cells after 24 hrs using propidium iodide stain by electrophoresis based fluorescence microscopic method; format: functional, cell-based
In short: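 DU-145 cells seeded in 60 mm dishes, treated at 10 μM for 24 h alongside an untreated control. Slides were washed three times in 0.4 M Tris-HCl pH 7.5, electrophoresed 20 min at 40 V in 0.5% TBE pH 8, PI-stained 30 min, and imaged at 20x.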

[6] = species on record: Homo sapiens; experiment: Poisoning activity at topoisomerase-2 (unknown origin) assessed as reduction in ATP-dependent decatenation of kinetoplast DNA by measuring linear DNA formation at 10 uM after 30 mins by ethidium bromide staining based UV trans-illumination assay
In short: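 Topo II (5 units, set to decatenate about 100% of kDNA) with 200–300 ng kDNA in 20 μl containing 120 mM KCl, 50 mM Tris-HCl pH 8, 10 mM MgCl2, 0.5 mM DTT, 0.5 mM ATP and BSA. Incubated 30 min at 37 °C, then stopped with SDS plus proteinase K for 10 min at 37 °C. Products run on 1% agarose at 100 V for about 40 min, EtBr-stained and viewed under UV. Etoposide 10 μM served as positive control.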

COc1cc([C@@H]2c3cc4c(cc3[C@@H](O[C@@H]3O[C@@H]5CO[C@@H](C)O[C@H]5[C@H](O)[C@H]3O)[C@H]3COC(=O)[C@H]23)OCO4)cc(OC)c1O [ETOPOSIDE] showed an IC50 [1] of 2270 nM, an IC50 [2] of 1910 nM and an IC50 [3] of 1640 nM. The IC50 [4] was 1930 nM, the Activity [5] was “Active” and the Activity [6] was “Active”.
